One experiment concerns PC-12. Kind of experiment: Neurotrophic activity in rat PC12 cells assessed as stimulation of NGF-induced neurite outgrowth at 10 uM after 72 hrs by phase-contrast microscopic analysis relative to control. Format: functional. An outline of the steps:
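PC12 cells kept in F12 with 12.5% horse serum and 2.5% FBS at 37 °C, 5% CO2, then seeded at 5 × 10^4 cells/mL on poly-L-lysine. After 24 h, medium switched to 10 μM compound (DMSO, final 0.05%) plus 5 ng/mL NGF; controls: no NGF, 5 ng/mL or 50 ng/mL NGF. After 72 h, phase-contrast scoring: neurite ≥ soma diameter; % neurite-bearing cells, ≥100 cells/view, 5 views/well.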

A further experiment concerns HL-60. Put plainly: Cytotoxicity against human HL60 cells. The format is functional, cell-based.
The nature of experiment [1]: Cytotoxicity against human […] cells. Format: functional, cell-based.
In the next experiment the test system is A549. Put plainly: Cytotoxicity against human A549 cells. Format: functional, cell-based.
The subject of another experiment is MCF7. Put plainly: Cytotoxicity against human MCF7 cells. The format is functional, cell-based.
The next experiment concerns SW480. Kind of experiment: Cytotoxicity against human SW480 cells. The format is functional, cell-based.
The next experiment deals with Human alphaherpesvirus 1. Put plainly: Antiviral activity against HSV1. Format: functional, organism-based.
Another experiment deals with Human alphaherpesvirus 2. Put plainly: Antiviral activity against HSV2. Format: functional, organism-based.

The term IC50 denotes the concentration that gives 50% inhibition. Lower therefore signals inhibition by little substance. Broadly, the EC50 is the concentration needed to bring the measured effect to its halfway point.

`CC(C)=CCC[C@@](C)(O)[C@H]1CC[C@]2(C)[C@@H]1[C@H](O)C[C@@H]1[C@@]3(C)CC[C@H](O[C@@H]4O[C@H](CO)[C@@H](O)[C@H](O)[C@H]4O[C@@H]4O[C@H](CO)[C@@H](O)[C@H](O)[C@H]4O)C(C)(C)[C@@H]3CC[C@]12C`: the Activity in the experiment with PC-12 worked out at 9.5%. Moreover, the IC50 (in the experiment with HL-60; in experiment [1]; in the experiment on A549; with MCF7; with SW480) was above 10 µM throughout.
Regarding `CC(C)(O)[C@@H](O)/C=C/[C@](C)(O)[C@H]1CC[C@]2(C)[C@@H]1[C@H](O)C[C@@H]1[C@@]3(C)CC[C@H](O[C@@H]4O[C@H](CO)[C@@H](O)[C@H](O)[C@H]4O[C@@H]4O[C@H](CO)[C@@H](O)[C@H](O)[C@H]4O)C(C)(C)[C@@H]3CC[C@]12C`, in the experiment on PC-12, the Activity was 8.2%. Also, the concentration for half-maximal inhibition (IC50) (with HL-60; in experiment [1]; with A549; in the experiment with MCF7; in the experiment on SW480) was above 10 µM each time.
In the case of `CC(C)(O)[C@H](O)/C=C/[C@](C)(O)[C@H]1CC[C@]2(C)[C@@H]1[C@H](O)C[C@@H]1[C@@]3(C)CC[C@H](O[C@@H]4O[C@H](CO)[C@@H](O)[C@@H](O)[C@H]4O[C@@H]4O[C@H](CO)[C@@H](O)[C@H](O)[C@H]4O)C(C)(C)[C@@H]3CC[C@]12C`, the Activity in the experiment with PC-12 was determined as 10.8%. The IC50 (in the experiment on HL-60; in experiment [1]; in the experiment with A549; with MCF7; in the experiment on SW480) was above 10 µM each time.
Regarding `C/C(=C\[C@@H](O)[C@H](O)C(C)(C)O)[C@H]1CC[C@]2(C)[C@@H]1[C@H](O)C[C@@H]1[C@@]3(C)CC[C@H](O)C(C)(C)[C@@H]3[C@@H](O[C@@H]3O[C@H](CO)[C@@H](O)[C@H](O)[C@H]3O)C[C@]12C`, the Activity in the experiment with PC-12 was determined as 9.9%. For the same compound, the IC50 (in the experiment with HL-60; in experiment [1]; in the experiment on A549; in the experiment with MCF7; in the experiment with SW480) was above 10 µM throughout.
`C/C(=C/[C@H](O)[C@@H](O)C(C)(C)O)[C@H]1CC[C@]2(C)[C@@H]1[C@H](O)C[C@@H]1[C@@]3(C)CC[C@H](O)C(C)(C)[C@@H]3[C@@H](O[C@@H]3O[C@H](CO)[C@@H](O)[C@H](O)[C@H]3O)C[C@]12C`: the Activity in the experiment with PC-12 is 11.4%. Besides, the concentration for half-maximal inhibition (IC50) (in the experiment on HL-60; in experiment [1]; in the experiment with A549; with MCF7; in the experiment on SW480) was above 10 µM each time.
With `C/C(=C/[C@@H](O)[C@H](O)C(C)(C)O)[C@H]1CC[C@]2(C)[C@@H]1[C@H](O)C[C@@H]1[C@@]3(C)CC[C@H](O)C(C)(C)[C@@H]3[C@@H](O[C@@H]3O[C@H](CO)[C@@H](O)[C@H](O)[C@H]3O)C[C@]12C`, in the experiment with PC-12, the Activity worked out at 10.9%. Further, the IC50 (in the experiment on HL-60; in experiment [1]; in the experiment with A549; in the experiment with MCF7; with SW480) was above 10 µM throughout.
On to `CO[C@@H](/C=C(\C)[C@H]1CC[C@]2(C)[C@@H]1[C@H](O)C[C@@H]1[C@@]3(C)CC[C@H](O)C(C)(C)[C@@H]3[C@@H](O[C@@H]3O[C@H](CO)[C@@H](O)[C@H](O)[C@H]3O)C[C@]12C)[C@@H]1OC1(C)C`, for which, in the experiment on PC-12, the Activity is given as 11.6%. In addition, the IC50 (in the experiment with HL-60; in experiment [1]; in the experiment on A549; with MCF7; with SW480) was above 10 µM throughout.
Take `CO[C@@H](/C=C(\C)[C@H]1CC[C@]2(C)[C@@H]1[C@H](O)C[C@@H]1[C@@]3(C)CC[C@H](O[C@@H]4O[C@H](CO)[C@@H](O)[C@H](O)[C@H]4O[C@@H]4O[C@H](CO)[C@@H](O)[C@H](O)[C@H]4O)C(C)(C)[C@@H]3CC[C@]12C)[C@@H]1OC1(C)C`: the Activity in the experiment on PC-12 was determined as 11.4%. For the same compound, the concentration for half-maximal inhibition (IC50) (in the experiment on HL-60; in experiment [1]; with A549; with MCF7; with SW480) was above 10 µM in each case.
Consider `C/C(=C\C[C@H](O)C(C)(C)O)[C@H]1CC[C@]2(C)[C@@H]1[C@H](O)C[C@@H]1[C@@]3(C)CC[C@H](O)C(C)(C)[C@@H]3[C@@H](O[C@@H]3O[C@H](CO)[C@@H](O)[C@H](O)[C@H]3O)C[C@]12C`, for which, in the experiment on PC-12, the Activity came out at 9.3%. Further, the half-maximal inhibitory concentration (IC50) (with HL-60; in experiment [1]; in the experiment on A549; with MCF7; in the experiment on SW480) was above 10 µM throughout.
For `CC(C)=CCC[C@@](C)(O)[C@H]1CC[C@]2(C)[C@@H]1[C@H](O)C[C@@H]1[C@@]3(C)CC[C@H](O)C(C)(C)[C@@H]3[C@@H](O[C@@H]3O[C@H](CO)[C@@H](O)[C@H](O)[C@H]3O)C[C@]12C`, the Activity in the experiment on PC-12 came to 8.5%. The IC50 (in the experiment with HL-60; in experiment [1]; with A549; with MCF7; in the experiment with SW480) was above 10 µM in each case.
With `C=C(CCC=C(C)C)[C@H]1CC[C@]2(C)[C@@H]1[C@H](O)C[C@@H]1[C@@]3(C)CC[C@H](O[C@@H]4O[C@H](CO)[C@@H](O)[C@H](O)[C@H]4O)C(C)(C)[C@@H]3CC[C@]12C`, the Activity with PC-12 turned out to be 8.9%. Also, the half-inhibitory concentration (IC50) (in the experiment on HL-60; in experiment [1]; in the experiment on A549; in the experiment on MCF7; in the experiment on SW480) was above 10 µM each time.
In the case of `CC(=O)OC[C@H]1O[C@@H](O[C@H]2[C@H](O[C@H]3CC[C@]4(C)[C@H]5C[C@@H](O)[C@@H]6[C@@H]([C@@](C)(O)CCC=C(C)C)CC[C@@]6(C)[C@]5(C)CC[C@H]4C3(C)C)O[C@H](CO)[C@@H](O)[C@@H]2O)[C@H](O)[C@@H](O)[C@@H]1O`, in the experiment with PC-12, the Activity is 9.3%. The half-maximal inhibitory concentration (IC50) (with HL-60; in experiment [1]; in the experiment on A549; in the experiment with MCF7; in the experiment on SW480) was above 10 µM in each case.
With `CC(=O)OC[C@H]1O[C@@H](O[C@H]2[C@H](O[C@H]3CC[C@]4(C)[C@H]5C[C@@H](O)[C@@H]6[C@@H]([C@](C)(O)CCC=C(C)C)CC[C@@]6(C)[C@]5(C)CC[C@H]4C3(C)C)O[C@H](CO)[C@@H](O)[C@@H]2O)[C@H](O)[C@@H](O)[C@@H]1O`, the Activity with PC-12 was 13.4%. Besides, the half-inhibitory concentration (IC50) (in the experiment with HL-60; in experiment [1]; in the experiment with A549; with MCF7; in the experiment with SW480) was above 10 µM each time.
Take `CC(C)(O)CCC[C@@](C)(O)[C@H]1CC[C@]2(C)[C@@H]1[C@H](O)C[C@@H]1[C@@]3(C)CC[C@H](O)C(C)(C)[C@@H]3[C@@H](O[C@@H]3O[C@H](CO)[C@@H](O)[C@H](O)[C@H]3O)C[C@]12C`: the Activity with PC-12 amounted to 8.6%. Moreover, the 50% inhibitory concentration (IC50) (in the experiment on HL-60; in experiment [1]; in the experiment on A549; with MCF7; with SW480) was above 10 µM throughout.
`C=C(CCCC(C)(C)O)[C@H]1CC[C@]2(C)[C@@H]1[C@H](O)C[C@@H]1[C@@]3(C)CC[C@H](O)C(C)(C)[C@@H]3[C@@H](O[C@@H]3O[C@H](CO)[C@@H](O)[C@H](O)[C@H]3O)C[C@]12C`: the Activity in the experiment on PC-12 was determined as 8.3%. For the same compound, the IC50 (in the experiment on HL-60; in experiment [1]; with A549; with MCF7; with SW480) was above 10 µM each time.
For the compound `CC(C)=CCC[C@](C)(O)[C@H]1CC[C@]2(C)[C@@H]1[C@H](O)C[C@@H]1[C@@]3(C)CC[C@H](O[C@@H]4O[C@H](CO)[C@@H](O)[C@H](O)[C@H]4O[C@@H]4O[C@H](CO)[C@@H](O)[C@H](O)[C@H]4O[C@@H]4OC[C@@H](O)[C@H](O)[C@H]4O)C(C)(C)[C@@H]3CC[C@]12C`, the 50% effective concentration (EC50) in the experiment on Human alphaherpesvirus 1 was determined as 16.5 µM; in the experiment on Human alphaherpesvirus 2 it was 19.4 µM.

The record behind these values is ChEMBL document CHEMBL3593190, “Triterpenoids with Promoting Effects on the Differentiation of PC12 Cells from the Steamed Roots of Panax notoginseng” (J Nat Prod, 2015).
